Data from ChEMBL document CHEMBL1143018, “Synthesis and activity studies of analogues of the rat selective toxicant norbormide” (Bioorg Med Chem, 2007).
Calls of active or inactive are those of the source. The rule behind the calls is not given here.

What was measured:
[1] = test system: Heart; experiment: Coronaroconstriction in Wistar rat heart Langendorff preparations at 1 uM; assay type: functional, tissue-based
[2] = Vasoconstriction effect in Wistar rat caudal artery relative to KCl; assay type: functional, tissue-based
In short: (§1)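 Endothelium-denuded rat caudal artery rings; denudation was confirmed by absence of carbamylcholine-induced relaxation. Cumulative concentration–response curves were run over 0.1–50 µM. Contractions were expressed as a percentage of the 90 mM KCl-induced contraction. Values are mean of at least 4 rings.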

[3] = test system: Aorta; experiment: Vasodilation activity assessed as inhibition of KCl-induced contraction in Wistar rat aorta at 50 uM; assay type: functional
In short: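 Rat aortic rings were contracted with 90 mM KCl with and without a maximal concentration of compound. Inhibition was calculated as 100 × (C − AC)/C, where C and AC are the contractile effects in milligrams with KCl alone and with compound.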

[4] = Vasoconstriction effect in Wistar rat caudal artery; assay type: functional, tissue-based; in short: as §1
[5] = test system: Rattus norvegicus; experiment: Toxicity in Wistar rat assessed as death at 20 mg/kg, ip after 1 hr; assay type: functional, organism-based; design: dose 20 mg/kg
[6] = test system: Rattus norvegicus; experiment: Toxicity in Wistar rat assessed as death at 40 mg/kg, ip after 1 hr; assay type: functional, organism-based; design: dose 40 mg/kg
In short: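 Four male Wistar rats (150–250 g) per compound. Drug was dissolved in DMSO at 40 mg/kg and injected intraperitoneally. Animals were kept in a quiet room and watched every 15 min for early signs of toxicity. Four rats given solvent alone served as controls.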

[7] = test system: Liver; experiment: Stimulation of mitochondrial permeability transition measured by Ca2+ retention capacity of Wistar Albino rat liver mitochondria at 50 uM; assay type: functional
In short: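 Liver mitochondria from Albino Wistar rats, isolated by differential centrifugation and suspended in Tris/HCl pH 7.4 with 0.25 M sucrose and 0.1 mM EGTA. Only preparations with RCR ≥ 3.0 (Clark electrode, succinate, 25 °C) were used. MPT was induced by Ca2+ at 25 °C in medium of 200 mM sucrose, 10 mM Tris–MOPS, 10 µM EGTA–Tris, 1 mM Pi, 0.5 µg/mL oligomycin, 5 mM succinate, 2 µM rotenone, pH 7.4.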

[8] = test system: Liver; experiment: Stimulation of mitochondrial permeability transition measured by Ca2+ retention capacity of mouse liver mitochondria; assay type: functional

Row | Structure (SMILES) | Activity [1] | Activity [2] [%] | inhibition at 50 µM [3] [%] | EC50 [4] [µM] | Activity [5] | other results
1 | O=C1NC(=O)C2C3OC(C=C3C(O)(c3ccccc3)c3ccccn3)C12 (stereo not given) | inactive | – | – | – | – | –
2 | O=C1NC(=O)C2C3C(C(O)(c4ccccc4)c4ccccn4)=CC(/C3=C(/c3ccccc3)c3ccccn3)C12 (stereo not given) | Active | 209 | 64 | 1 | Toxic | –
3 | CC(O)(c1ccccc1)c1ccccn1 (stereo not given) | inactive | – | – | – | – | –
4 | O=C1NC(=O)[C@H]2C3CC(C=C3C(O)(c3ccccc3)c3ccccn3)[C@@H]12 (stereo not given in full) | inactive | – | – | – | – | –
5 | O=C1NC(=O)[C@H]2C3C=CC(C3)[C@@H]12 | inactive | – | – | – | – | –
6 | OC(C1=CC2CCC1/C2=C(\c1ccccc1)c1ccccn1)(c1ccccc1)c1ccccn1 (mixture of isomers) | inactive | – | 60 | – | Not toxic | –
7 | O=C1NC(=O)[C@H]2C3C(C(O)(c4ccccc4)c4ccccn4)=CC(C3=C(c3ccccc3)c3ccccc3)[C@@H]12 (stereo not given in full) | Active | 185 | 42 | 4.2 | – | Activity [6]: Toxic
8 | OC(C1=CC2CCC1C2)(c1ccccc1)c1ccccn1 (mixture of isomers) | inactive | – | 69 | – | Not toxic | –
9 | O=C1CCC(=O)N1 | inactive | – | – | – | – | –
10 | O=C1NC(=O)[C@H]2C3C=C(C(O)(c4ccccc4)c4ccccn4)C(C3=C(c3ccccc3)c3ccccc3)[C@@H]12 (stereo not given in full) | inactive | – | 31 | – | – | –
11 | O=C1NC(=O)C2C3C=CC(C3=C(c3ccccc3)c3ccccn3)C12 (stereo not given) | inactive | 193 | – | 7.8 | Not toxic | Activity [7]: Active
12 | O=C1NC(=O)[C@H]2C3C=C(C(O)(c4ccccc4)c4ccccn4)C(C3)[C@@H]12 (stereo not given in full) | inactive | – | – | – | – | –
13 | C=C(c1ccccc1)c1ccccn1 | inactive | 185 | – | 11 | Not toxic | Activity [8]: inactive; Activity [7]: Active
